Here are results for one compound from ChEMBL document CHEMBL1159071, “Discovery of 4-(5-methyloxazolo[4,5-b]pyridin-2-yl)-1,4-diazabicyclo[3.2.2]nonane (CP-810,123), a novel alpha 7 nicotinic acetylcholine receptor agonist for the treatment of cognitive disorders in schizophrenia: synthesis, SAR development, and in vivo efficacy in cognition models” (J Med Chem, 2010).

Data set [1] is described as follows: Ratio of drug level in brain to plasma of rat at 1 mg/kg, sc after 40 mins. The conditions noted are these: brain and plasma.
In data set [2] the target is Neuronal acetylcholine receptor subunit alpha-7 (Rattus norvegicus, UniProt Q05941). Briefly: Displacement of [125I]BTX from rat alpha7 nicotinic acetylcholine receptor expressed in GH4C1 cells. It is filed as cell-based, GH4-C1. The gist of the method: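 GH4C1 membranes (20 mM HEPES, 118 mM NaCl, 4.5 mM KCl, 2.5 mM CaCl2, 1.2 mM MgSO4, pH 7.5) incubated 2 h at 37 °C with [125I]α-bungarotoxin 0.4 nM final. Nonspecific binding with 1 μM methyllycaconitine; filtration onto PEI-treated GF/B filters. Ki = IC50/(1+[L]/KD); six-point curves in triplicate; geometric mean with 95% CI.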

In data set [3] the test system is Rattus norvegicus. Description: Cognitive enhancement in sc dosed Sprague-Dawley rat assessed as reversal of amphetamine-induced auditory sensory gating deficits. Particulars: read-out: MED. It is filed as functional. In outline: (§1)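 Male Sprague-Dawley rats (250-300 g) under chloral hydrate (400 mg/kg ip), femoral vein cannulated. CA3 hippocampal field potential recorded; auditory-evoked responses averaged over 50 stimulus pairs at 10 s interstimulus interval. Gating disrupted by d-amphetamine 1 mg/kg iv; compound sc. Read-out is reversal of the amphetamine deficit; PBS vehicle; two-tailed paired t-test.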

Data set [4] deals with T1, Muscarinic acetylcholine receptor M5 (Homo sapiens, UniProt P08912).
T1 sequence (P08912 whole entry): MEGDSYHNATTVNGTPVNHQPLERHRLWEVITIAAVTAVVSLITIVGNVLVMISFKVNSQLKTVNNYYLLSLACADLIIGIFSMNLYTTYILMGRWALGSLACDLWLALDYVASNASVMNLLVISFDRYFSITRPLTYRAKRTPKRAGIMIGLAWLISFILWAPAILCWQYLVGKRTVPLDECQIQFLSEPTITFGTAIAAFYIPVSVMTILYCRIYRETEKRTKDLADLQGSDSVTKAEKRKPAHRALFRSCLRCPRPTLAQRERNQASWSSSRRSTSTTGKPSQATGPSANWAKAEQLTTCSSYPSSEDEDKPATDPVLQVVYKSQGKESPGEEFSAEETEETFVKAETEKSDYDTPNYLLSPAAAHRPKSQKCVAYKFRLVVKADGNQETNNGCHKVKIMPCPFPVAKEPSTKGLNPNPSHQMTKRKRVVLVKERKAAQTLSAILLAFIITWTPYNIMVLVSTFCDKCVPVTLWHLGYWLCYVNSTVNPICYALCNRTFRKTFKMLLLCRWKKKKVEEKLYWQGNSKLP
Briefly: Inhibition of muscarinic M5 receptor.

Data set [5] concerns the target T2, Muscarinic acetylcholine receptor M4 (Homo sapiens, UniProt P08173).
T2 sequence (P08173 whole entry): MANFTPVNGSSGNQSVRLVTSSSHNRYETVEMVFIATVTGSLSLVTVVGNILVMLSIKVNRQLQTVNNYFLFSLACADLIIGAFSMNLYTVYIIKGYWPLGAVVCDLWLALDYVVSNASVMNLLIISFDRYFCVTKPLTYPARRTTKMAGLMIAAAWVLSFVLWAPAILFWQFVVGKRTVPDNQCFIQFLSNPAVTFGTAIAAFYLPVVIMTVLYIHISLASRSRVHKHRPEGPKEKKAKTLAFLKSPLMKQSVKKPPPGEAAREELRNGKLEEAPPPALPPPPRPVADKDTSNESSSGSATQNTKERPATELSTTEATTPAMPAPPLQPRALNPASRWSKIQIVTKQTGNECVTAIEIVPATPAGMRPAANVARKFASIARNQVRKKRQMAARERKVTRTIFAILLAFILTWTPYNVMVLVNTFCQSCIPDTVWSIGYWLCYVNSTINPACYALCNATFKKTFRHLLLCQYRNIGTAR
Briefly: Inhibition of muscarinic M4 receptor.

In data set [6] the target is Neuronal acetylcholine receptor; alpha4/beta2 (Rattus norvegicus, UniProt P09483+P12390). Description: Displacement of [3H]nicotine from alpha4beta2 nAChR in rat brain homogenate. Format: tissue-based. In outline:
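Rat brain homogenate membranes; [3H]nicotine used as radioligand. Ki taken as the average of a six-point dose-response curve run in triplicate.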

The target in data set [7] is Neuronal acetylcholine receptor subunit alpha-7 (Homo sapiens, UniProt P36544). Briefly: Displacement of [125I]BTX from human alpha7 nicotinic acetylcholine receptor expressed in IMR32 cells. Format: cell-based, IMR-32. In outline:
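Human α7 nAChR in IMR-32 cells, [125I]BTX radioligand. Six-point concentration-response curve, run in triplicate and averaged.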

Data set [8] has as its system Rattus norvegicus. Briefly: Cognitive enhancement in Sprague-Dawley rat assessed as reversal of amphetamine-induced auditory sensory gating deficit at 1 mg/kg, sc. Format: functional, organism-based. Further details: dose 1 mg/kg. In outline: as §1
Data set [9] deals with Rattus norvegicus. Description: Cognitive enhancement in Sprague-Dawley rat assessed as reversal of amphetamine-induced auditory sensory gating deficit at 0.3 mg/kg, sc. It is filed as functional, organism-based. Further details: dose 0.3 mg/kg. In outline: as §1
A short description of data set [10]: Agonist activity at human alpha7 nAChR/mouse 5HT3 chimeric receptor expressed in SH-EP1 cells assessed as increase in intracellular calcium level relative to 100 uM nicotine. It is filed as functional. In outline:
(§2)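 α7-5HT3 chimera stably in SH-EP1 cells grown to confluence; loaded with Calcium Green 1 AM (2 μM final) 60 min at 37 °C. Compound added directly; calcium rise read by FLIPR (excitation 488 nm, emission >525 nm).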

Data set [11] deals with Muscarinic acetylcholine receptor M3 (Homo sapiens, UniProt P20309). Briefly: Inhibition of muscarinic M3 receptor.
Data set [12] has as its system Rattus norvegicus. Briefly: Cognitive enhancement in Sprague-Dawley rat assessed as reversal of amphetamine-induced auditory sensory gating deficit at 0.1 mg/kg, sc. Further details: dose 0.1 mg/kg. It is filed as functional, organism-based. The gist of the method: as §1
The test system of data set [13] is Rattus norvegicus. Briefly: Cognitive enhancement in Sprague-Dawley rat assessed as improvement of scopolamine-impaired performance at 0.32 mg/kg, sc administered 30 mins before scopolamine challenge by novel object recognition assay. Format: functional, organism-based. Further details: dose 0.32 mg/kg. The gist of the method:
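Rats habituated to the arena 3 min on day 1. Next day, 10-15 per group dosed sc with vehicle or compound, then 30 min later vehicle or (-)-scopolamine 0.2 mg/kg sc. After 30 min more, two identical objects shown 3 min; 2.5 h later one novel and one familiar object for 3 min. Exploration time per object, mean ± SEM.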

Data set [14] concerns Rattus norvegicus. Briefly: Cognitive enhancement in Sprague-Dawley rat assessed as reversal of amphetamine-induced auditory sensory gating deficit at 0.03 mg/kg, sc. It is filed as functional, organism-based. Further details: dose 0.03 mg/kg. In outline:
as §1

A short description of data set [15]: Agonist activity at human alpha7 nAChR/mouse 5HT3 chimeric receptor expressed in SH-EP1 cells assessed as increase in intracellular calcium level. Format: functional, cell-based. In outline: as §2
Data set [16] concerns Rattus norvegicus. Description: Free plasma concentration in Sprague-Dawley rat auditory sensory gating deficit model at 0.3 mg/kg, sc after 40 mins. Particulars: route subcutaneous. Format: functional. The gist of the method:
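Rats given 0.3 mg/kg sc; free plasma concentration measured about 40 min after dosing.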

For data set [17], the system named is Rattus norvegicus. Briefly: Cognitive enhancement in Sprague-Dawley rat assessed as augmentation of amphetamine-induced hippocampal theta oscillation at 1 mg/kg, sc. Format: functional, organism-based. Further details: dose 1 mg/kg. The conditions noted are these: Hippocampus.
Data set [18] in a line: Permeability from apical to basolateral side in dog MDCK cells at 2 uM. Particulars: read-out: permeability. Format: ADME, cell-based, Canis lupus familiaris. The gist of the method:
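MS quantification of apical-to-basolateral transfer of compound at 2 μM across contiguous MDCK cell monolayers.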

Activity calls are given as the source filed them. The rule behind the calls is not given here.

Sequence of Neuronal acetylcholine receptor; alpha4/beta2 (P09483 whole entry): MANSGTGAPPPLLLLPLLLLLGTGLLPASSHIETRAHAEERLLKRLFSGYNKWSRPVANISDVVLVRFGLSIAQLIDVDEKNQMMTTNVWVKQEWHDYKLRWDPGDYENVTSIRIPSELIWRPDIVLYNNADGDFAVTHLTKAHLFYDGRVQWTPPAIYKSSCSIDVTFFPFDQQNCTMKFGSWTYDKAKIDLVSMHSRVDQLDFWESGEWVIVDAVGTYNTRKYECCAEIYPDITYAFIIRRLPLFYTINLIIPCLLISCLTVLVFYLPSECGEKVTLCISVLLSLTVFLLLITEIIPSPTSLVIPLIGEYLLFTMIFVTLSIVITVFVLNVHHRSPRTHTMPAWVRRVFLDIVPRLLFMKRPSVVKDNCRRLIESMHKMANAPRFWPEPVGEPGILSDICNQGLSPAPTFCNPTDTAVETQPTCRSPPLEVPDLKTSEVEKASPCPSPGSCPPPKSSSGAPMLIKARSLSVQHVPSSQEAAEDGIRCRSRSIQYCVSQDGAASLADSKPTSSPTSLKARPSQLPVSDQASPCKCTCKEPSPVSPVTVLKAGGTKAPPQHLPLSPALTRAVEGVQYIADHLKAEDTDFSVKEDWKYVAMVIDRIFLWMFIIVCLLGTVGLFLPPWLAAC
Sequence of Neuronal acetylcholine receptor; alpha4/beta2 (P12390 whole entry): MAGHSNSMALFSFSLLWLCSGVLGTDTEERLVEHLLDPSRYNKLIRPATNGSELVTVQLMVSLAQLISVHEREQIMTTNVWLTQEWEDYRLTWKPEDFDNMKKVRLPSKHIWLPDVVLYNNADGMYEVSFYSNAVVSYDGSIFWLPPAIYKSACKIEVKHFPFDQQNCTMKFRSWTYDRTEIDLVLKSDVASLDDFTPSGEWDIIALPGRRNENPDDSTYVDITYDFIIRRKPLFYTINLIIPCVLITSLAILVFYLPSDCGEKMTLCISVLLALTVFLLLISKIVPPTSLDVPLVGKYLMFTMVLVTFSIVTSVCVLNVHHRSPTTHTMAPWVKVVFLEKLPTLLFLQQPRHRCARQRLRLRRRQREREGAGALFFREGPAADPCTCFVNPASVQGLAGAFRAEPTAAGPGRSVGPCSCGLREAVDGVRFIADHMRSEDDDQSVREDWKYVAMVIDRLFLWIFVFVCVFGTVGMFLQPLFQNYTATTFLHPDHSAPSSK
Sequence of Neuronal acetylcholine receptor subunit alpha-7 (Rattus norvegicus, UniProt Q05941) (Q05941 whole entry): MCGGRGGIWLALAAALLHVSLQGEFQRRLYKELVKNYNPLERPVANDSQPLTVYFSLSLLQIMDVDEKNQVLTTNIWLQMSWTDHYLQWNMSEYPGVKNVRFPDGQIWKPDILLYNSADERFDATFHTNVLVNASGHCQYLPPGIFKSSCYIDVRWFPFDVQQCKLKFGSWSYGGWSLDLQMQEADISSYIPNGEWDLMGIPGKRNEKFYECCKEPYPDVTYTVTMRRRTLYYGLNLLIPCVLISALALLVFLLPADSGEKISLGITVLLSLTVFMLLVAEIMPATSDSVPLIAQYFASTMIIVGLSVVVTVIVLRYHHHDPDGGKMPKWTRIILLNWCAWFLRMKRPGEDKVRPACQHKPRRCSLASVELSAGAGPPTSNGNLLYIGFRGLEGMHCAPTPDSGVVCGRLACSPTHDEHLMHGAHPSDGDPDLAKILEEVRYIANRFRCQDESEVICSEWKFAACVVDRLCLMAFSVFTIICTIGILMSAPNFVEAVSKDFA
Sequence of Muscarinic acetylcholine receptor M3 (P20309 whole entry): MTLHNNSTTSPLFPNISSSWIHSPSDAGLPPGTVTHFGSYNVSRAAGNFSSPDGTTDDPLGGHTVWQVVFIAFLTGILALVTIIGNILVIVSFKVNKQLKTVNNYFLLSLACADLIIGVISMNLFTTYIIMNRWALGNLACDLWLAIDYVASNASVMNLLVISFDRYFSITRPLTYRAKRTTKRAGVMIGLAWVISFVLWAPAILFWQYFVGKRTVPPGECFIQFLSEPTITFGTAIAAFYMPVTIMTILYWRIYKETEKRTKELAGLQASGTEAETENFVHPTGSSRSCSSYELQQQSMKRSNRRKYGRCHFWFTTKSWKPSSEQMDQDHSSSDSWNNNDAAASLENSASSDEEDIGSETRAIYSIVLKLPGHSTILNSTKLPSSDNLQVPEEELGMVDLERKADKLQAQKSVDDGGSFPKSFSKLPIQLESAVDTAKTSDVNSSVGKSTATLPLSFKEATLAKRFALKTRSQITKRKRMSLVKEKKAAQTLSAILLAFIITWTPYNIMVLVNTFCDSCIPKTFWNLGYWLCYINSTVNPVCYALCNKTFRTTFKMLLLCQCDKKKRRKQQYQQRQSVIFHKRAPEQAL
Sequence of Neuronal acetylcholine receptor subunit alpha-7 (Homo sapiens, UniProt P36544) (P36544 whole entry): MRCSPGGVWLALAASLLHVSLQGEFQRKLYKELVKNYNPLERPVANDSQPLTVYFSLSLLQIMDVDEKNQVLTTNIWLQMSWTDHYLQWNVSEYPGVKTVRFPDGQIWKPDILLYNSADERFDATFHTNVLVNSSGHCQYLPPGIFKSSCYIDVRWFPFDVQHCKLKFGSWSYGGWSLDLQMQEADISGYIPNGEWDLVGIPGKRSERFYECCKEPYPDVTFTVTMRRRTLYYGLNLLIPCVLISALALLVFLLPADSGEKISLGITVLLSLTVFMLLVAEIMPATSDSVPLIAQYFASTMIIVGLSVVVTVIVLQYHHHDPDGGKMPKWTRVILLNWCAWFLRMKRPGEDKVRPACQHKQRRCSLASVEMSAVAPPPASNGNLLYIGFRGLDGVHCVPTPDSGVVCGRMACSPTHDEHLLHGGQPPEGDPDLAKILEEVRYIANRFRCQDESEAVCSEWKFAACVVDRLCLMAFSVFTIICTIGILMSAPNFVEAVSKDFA

Regarding `Cc1ccc2oc(N3CCN4CCC3CC4)nc2n1`, in data set [1], the Kp at 40 min was 1.5. For the same compound, the Ki in data set [2] came to 13.5 nM; in data set [4] it was 5200 nM; in [5] it was 3000 nM; in [6], 1350 nM; in [7], 16.4 nM; in data set [11] it was 8300 nM. Moreover, the minimal effective dose in the data set with Rattus norvegicus [3] was 0.3 mg/kg. Also, the outcome with Rattus norvegicus [8], in the data set with Rattus norvegicus [9], in the data set with Rattus norvegicus [12], in the data set with Rattus norvegicus [13], in the data set on Rattus norvegicus [14] and in the data set on Rattus norvegicus [17] was Active. Also, the Efficacy in data set [10] is reported as 46%. The EC50 in [15] stood at 244 nM. For the same compound, the “Cp(f)” value with Rattus norvegicus [16] is listed as 326 nM. Further, in data set [18], the Papp A→B at 2 µM turned out to be 18 ×10⁻⁶ cm/s.
